Data from PubChem BioAssay AID1136 (Sanford-Burnham Center for Chemical Genomics, 2008).
Out of some 200,000 compounds screened, fewer than 10 were called active. The list is a sample of the results. Unmarked numbers belong to inactive results.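 Rule for the calls: active = activation factor at least 2 at 20 µM; inactive = the rest.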

The compounds below were run against Alkaline phosphatase, tissue-nonspecific isozyme (Homo sapiens) (UniProt P05186) (assay: activation of human TNAP, high DEA acceptor – biochemical, luminescence, uHTS, primary screen (AID 1136)). Details: purified TNAP, CDP-star luminescence, 1 M DEA, 30 min; at 20 µM; active compounds read high; 0 = EDTA background, 1 = DMSO-only activity.
Chain of Alkaline phosphatase, tissue-nonspecific isozyme (Homo sapiens) (P05186 whole entry, looked up): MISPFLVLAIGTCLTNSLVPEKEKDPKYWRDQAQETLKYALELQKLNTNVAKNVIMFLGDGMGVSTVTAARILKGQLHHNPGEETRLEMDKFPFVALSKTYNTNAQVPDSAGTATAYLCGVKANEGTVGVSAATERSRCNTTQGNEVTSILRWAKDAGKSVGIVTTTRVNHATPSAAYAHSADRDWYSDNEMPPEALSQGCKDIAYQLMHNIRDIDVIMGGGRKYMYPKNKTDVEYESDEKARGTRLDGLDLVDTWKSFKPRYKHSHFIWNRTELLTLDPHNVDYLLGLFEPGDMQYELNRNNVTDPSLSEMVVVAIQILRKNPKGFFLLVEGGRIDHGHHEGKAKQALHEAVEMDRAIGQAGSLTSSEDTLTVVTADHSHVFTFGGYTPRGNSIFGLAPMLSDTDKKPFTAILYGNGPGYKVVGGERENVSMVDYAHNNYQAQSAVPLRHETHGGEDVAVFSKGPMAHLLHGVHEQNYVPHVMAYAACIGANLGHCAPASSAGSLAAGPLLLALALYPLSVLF
In short: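 Control set: EDTA negative control, DMSO positive control / Assay system: human TNAP / Quantity: TNAP 1/800 final / Evaluation: TNAP activation factor scaled between EDTA and DMSO control wells / Measured by: luminescent substrate turnover signal / Compound dosing: one dose, 20 µM / Times: 30 min enzyme reaction at room temperature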

SMILES	activation factor
Cc1cc(SCC(=O)NCCN2C(=O)CSC2=O)nc2ccccc12	1
Cc1ccc(NC(=S)N(CCN2CCCCC2)Cc2ccco2)cc1C	1
[O-][n+]1c2c(nn1-c1ccc(Cl)c(Cl)c1)-c1nonc1CC2	1
Cc1ccc(C(=O)NC(=S)Nc2ccc(N3CCOCC3)cc2)cc1	1
O=C1C2C3C=CC(C3)C2C(=O)N1c1ccc(-c2nc3ccccc3c(=O)o2)cc1 (centres undefined)	1
C=CCc1ccc(OCC(O)CN2CCN(Cc3ccccc3)CC2)c(OC)c1 (centres undefined)	1
Cc1cccc(Nc2nc3c(S(=O)(=O)c4ccccc4)nnn3c3ccccc23)c1C	1.1
Cc1ccc(C2(C(F)(F)F)N=C3Sc4cc(C)cc(C)c4N3C(=O)N2)cc1 (centres undefined)	1
CC(=O)c1ccc(NC(=O)c2ccc3c(Cl)c4c(nc3c2)CCCC4)cc1	1
CC(CC(=O)N1CCN(c2ccccc2)CC1)c1ccccc1 (centres undefined)	1
COCC(C)NC(=O)COc1nncc2ccccc12 (centres undefined)	1.1
C=CCN(C(=O)c1cc(C)cc(C)c1)C1(C(=O)Nc2ccccc2)CCN(C(C)C)CC1	1
CC1CCCN(S(=O)(=O)c2ccc(N(C(=O)c3cnccn3)C(C(=O)NC3CCCCC3)c3cccs3)cc2)C1 (centres undefined)	0.9
COC(=O)C1CCN(CC(N)=O)CC1	1.1
CCN(CCO)C(=S)Nc1cc(C(=O)OC)ccc1C(=O)OC	1
CCOc1c2ccc(C(=O)NC3CCCc4ccccc43)cc2nn1CC (centres undefined)	1
CCCC(=O)n1nc(NCc2ccc(OC)cc2)nc1NCc1ccc(OC)cc1	1
Cc1c(NC(=S)NC(=O)CCc2ccccc2)c(=O)n(-c2ccccc2)n1C	1.1
COc1ccc(N2CCN(C(=O)CNS(=O)(=O)c3ccc(C)c(C)c3)CC2)cc1	1.1
Cc1cccc(NC(=O)CN2C(=O)c3ccccc3C2=O)c1C	1
CN1CCN(/N=C/c2ccc(C#N)cc2)CC1	1
CCOC(=O)c1sc(/N=C/C2=C(O)CC(C)(C)CC2=O)c(C(=O)OCC)c1C	1

SMILES	activation factor
COc1ccc(/C(C)=N/NC(=O)CCC(=O)Nc2ccc(Cl)cc2Cl)c(OC)c1	0.9
CC(Oc1cccc(NC(=O)c2cccs2)c1)C(=O)c1ccccc1 (centres undefined)	1
Cc1ccc(CN2CCN(/N=C/c3cccnc3)CC2)c(C)c1	1
Cc1nn(C)cc1C(=O)Nc1ccccc1Br	1
Cc1nc2c(C(=O)NCc3cccs3)cnn2c(C)c1Cc1ccc(F)cc1	1
O=C(CC12CC3CC(CC(C3)C1)C2)NCc1ccco1	1
Cn1ncc(N2CCN(S(=O)(=O)c3ccc(Br)cc3)CC2)c(Cl)c1=O	1.1
COc1ccc(C(=O)C[n+]2ccc(C)cc2)cc1	1.1
CCOC(=O)C(NC(C)=O)C(=O)Nc1ccc(OC)cc1 (centres undefined)	1.1
Cc1ccc(O)c(-c2cc(C(=O)Nc3c(C)n(C)n(-c4ccccc4)c3=O)[nH]n2)c1	1
CCN(CC(=O)NC1CCS(=O)(=O)C1)c1nc(-c2cccnc2)nc2ccccc12 (centres undefined)	1
O=C(Nc1ccc(C(=O)O)cc1)/C(=C/c1ccc([N+](=O)[O-])cc1)NC(=O)c1ccccc1	1
CN1CCN(CC(=O)Nc2cccc([N+](=O)[O-])c2)CC1	1
COc1ccccc1NC(=O)C1=C(C)Nc2nc3ccccc3n2C1c1cccs1 (centres undefined)	1
O=C(CC(=O)N/N=C\c1cccc(Cl)c1Cl)NCc1ccccc1	1
Clc1ccc(CN2CCN(/N=C/c3cccnc3)CC2)cc1	1
O=C(COC(=O)CCCSc1nc2ccccc2[nH]1)Nc1ccc(Oc2ccccc2)cc1	1.1
Cc1ccc(O)c(-c2cc(C(=O)NCc3ccccc3)[nH]n2)c1	2.3 (active)
CC1CCC(C(C)C)C(=O)/C1=C\c1ccc(NC(=O)CCC(=O)O)cc1 (centres undefined)	1.1
O=C(CS(=O)(=O)c1ccccc1)Nc1ccc(S(=O)(=O)Nc2ccccn2)cc1	1
COc1ccc(Cl)cc1C(=O)NNC(=S)NC(=O)/C=C/c1ccco1	1.1
CCOc1ccc(C(=O)Nc2nccs2)cc1[N+](=O)[O-]	1

SMILES	activation factor
C=CCC1(CC=C)CCCN1C(=O)CC1C(=O)NCCN1Cc1ccccc1OC (centres undefined)	1
O=C(CN1C2=NCCN2c2ccccc21)c1cccs1	1.1
COc1cc(OC)nc(S(C)(=O)=O)n1	1
O=C(/C=C/c1c(F)cccc1Cl)Nc1nn[nH]n1	1
CCCc1c(C)nc2c(Br)cccc2c1Cl	1
COC(=O)c1ccc(-n2cnc3ccccc32)nc1	1
COc1ccc(NC(=O)c2sc(N)nc2-c2ccccc2)cc1	1
Cc1nc([N+](=O)[O-])nn1C12CC3CC(CC(Br)(C3)C1)C2	1
CCCCC(=O)NCc1ccc(F)cc1	1.1
Oc1cccc(C2c3[nH]c4ccccc4c3CCN2Cc2cnn(-c3ccccc3)c2)c1 (centres undefined)	1
Cc1cc([N+](=O)[O-])nn1CC(=O)Nc1ccc(Cc2ccncc2)cc1	1
O=C(CCl)NNc1cccc(Cl)n1	1
C/C(=N/OC(=O)c1cccc(C(F)(F)F)c1)c1cnccn1	1
CC(=O)c1cccc(NC(=O)[C@@H](NC(N)=O)C(C)C)c1	1
O=C(NNC(=S)NCc1ccco1)C(c1ccccc1)c1ccccc1	1
Cc1ccc(NC(=O)c2csc3c2CCCC3)cc1	1
CC(=O)Nc1ccc(/C=N/NC(=O)c2cccs2)cc1	1
Cc1cc(C)n(-c2ccc(C(=O)O)cc2[N+](=O)[O-])n1	1
O=S(=O)(/N=C(/Nc1ccccc1)c1ccccc1)c1cccs1	1
Nc1nc(NC(=O)/C=C/c2ccccc2)nn1-c1ccccc1	1
